In ChEMBL document CHEMBL1128517, “Unusual single-stranded polyribonucleotides as potent anti-HIV agents” (J Med Chem, 1995):
pIC50: −log10 of the molar value.

Assays:
CEM-SS [1] = assay: Inhibitory activity against the cytopathic effect of HIV-2 G910-6(AZT-res) strain in CEM-SS cells; assay type: functional, cell-based; settings: Homo sapiens
Outline: (§1)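 XTT cytoprotection assay. CEM-SS cells were seeded at 5×10^3 per well and infected at a multiplicity that gave complete killing of virus control wells by day 6. Isolates were pretitered to equivalent infection. Serial half-log dilutions of compound were tested in triplicate. After 6 days at 37 °C, XTT (1 mg/mL) with phenazine methosulfate (6.12 µg/mL) was added for 4 h and read at 450 nm. Concentrations in µM were based on estimated number-average molecular weights.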

CEM-SS [2] = assay: Inhibitory activity against the cytopathic effect of HIV-2 MS strain in CEM-SS cells; assay type: functional, cell-based; settings: Homo sapiens; outline: as §1
Homo sapiens [3] = organism: Homo sapiens; assay: Inhibitory activity against the HIV-1-induced cytopathic effect in Macrophage; assay type: functional, organism-based
Outline: (§2)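 Fresh human peripheral blood lymphocytes and macrophages were isolated by Ficoll-Hypaque centrifugation. They were infected with clinical HIV-1 isolates cultured from patient peripheral blood lymphocytes, then treated with the polymers. Inhibition of HIV replication was reported as IC50.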

CEM-SS [4] = assay: Inhibitory activity against the cytopathic effect of HIV-2 ROD strain in CEM-SS cells; assay type: functional, cell-based; settings: Homo sapiens; outline: as §1
CEM-SS [5] = assay: Inhibitory activity against the HIV-1-induced cytopathic effect in CEM-SS cell line; assay type: functional, cell-based; settings: Homo sapiens; outline: as §1
Homo sapiens [6] = organism: Homo sapiens; assay: Inhibitory activity against the HIV-1-induced cytopathic effect in human peripheral blood lymphocytes; assay type: functional, organism-based; outline: as §2
CEM-SS [7] = assay: Inhibitory activity against the cytopathic effect of HIV-1 IIIB strain in CEM-SS cells; assay type: functional, cell-based; settings: Homo sapiens; outline: as §1
CEM-SS [8] = assay: Inhibitory activity against the cytopathic effect of HIV-1 LAV strain in CEM-SS cells; assay type: functional, cell-based; settings: Homo sapiens; outline: as §1
CEM-SS [9] = assay: Inhibitory activity against the cytopathic effect of HIV-2 A17 (pyridinone-res) strain in CEM-SS cells; assay type: functional, cell-based; settings: Homo sapiens; outline: as §1
CEM-SS [10] = assay: Inhibitory activity against the cytopathic effect of HIV-1 RFstrain in CEM-SS cells; assay type: functional, cell-based; settings: Homo sapiens; outline: as §1
MT2 = assay: Inhibitory activity against the HIV-1-induced cytopathic effect in MT-2 cell line; assay type: functional, cell-based; settings: Homo sapiens
Homo sapiens [11] = organism: Homo sapiens; assay: Inhibitory activity against the HIV-1-induced cytopathic effect in fresh human peripheral blood lymphocytes; assay type: functional, organism-based; outline: as §2

Row | SMILES | pIC50 (CEM-SS [1]) | pIC50 (CEM-SS [2]) | pIC50 (Homo sapiens [3]) | pIC50 (CEM-SS [4]) | pIC50 (CEM-SS [5]) | pIC50 (Homo sapiens [6]) | pIC50 (CEM-SS [7]) | pIC50 (CEM-SS [8]) | pIC50 (CEM-SS [9]) | pIC50 (CEM-SS [10]) | pIC50 (MT2) | pIC50 (Homo sapiens [11])
1 | Cn1c(N)nc2c(ncn2[C@@H]2O[C@H](CO)[C@@H](OP(=O)(O)O)[C@H]2O)c1=S | 7.70 | 7.52 | 8.70 | 7.52 | 8.00 | 7.52 | 8.00 | 7.52 | 7.10 | 7.30 | 6.80 | –
2 | Cn1cnc2c(ncn2C2O[C@H](COP(=O)(O)O)[C@@H](O)[C@H]2O)c1=S (stereo partly drawn) | 7.00 | 6.85 | 6.82 | 6.60 | 7.10 | – | 7.10 | 7.40 | 6.22 | 6.77 | 6.10 | 7.52
3 | Cc1cn([C@H]2C[C@H](N=[N+]=[N-])[C@@H](CO)O2)c(=O)[nH]c1=O [ZIDOVUDINE] | < 6.00 | 7.52 | 6.40 | 8.30 | 8.70 | – | 8.70 | 8.40 | 8.30 | 7.52 | 8.22 | 7.70
